This passage reports yeast fitness results from the RNAGym collection of RNA variant scans (doi:10.1126/science.aae0568).

The labels stand for the following.
B1: tRNA (parent)
chain: GUUCCGUUGGCGUAAUGGUAACGCGUCUCCCUCCUAAGGAGAAGACUGCGGGUUCGAGUCCCGUACGGAACG

Fewer inactive variants are shown than the library holds.

Variants of B1 are the subject of this series. Put plainly: yeast fitness relative to wild type (ratio to wild type); higher = fitter; tRNA-Arg(CCU), competitive growth, 37 C, YPD. In short, it runs like this: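 Changes in genotype frequencies gave Darwinian fitness relative to wild type. Frequencies were read by 100-nucleotide paired-end sequencing of gene amplicons before and after pooled Saccharomyces cerevisiae strains, carrying tRNA-Arg(CCU) gene variants at the native locus, were competed in YPD at 37°C for 24 hours in six replicates. A genotype was kept only with ≥ 100 starting reads, and estimates < 0.5 were set to 0.5.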
For the variant GUUCUGUUGGCGUAAUGGUAAGGCGUCUACCUCCUAAGGAGAAGUCUGCGGGUUCGAGUCCCGUACGGAACG, the yeast fitness amounted to 0.627.
With GUUCUGUUGGCGUAAUGGUAAGGCGUCUCUCUGCUAAGGAGAAGACUGCGGGUUCGAGUCCCGUACGGAACG the figure was no more than 0.5; with GUUCUGUUGGCGUAAUGGUAAUGCGUCUCCCUCCUAAGGAGAACACUGCGGGUUCGAGUCCCGUACGGAACG, 0.73.
With GUUCUGUUGGCGUAAUGGUAACGCGUAUCCCUCCUAAGGAGAAGACUGCGGGUUCGAGUCCCGUACGGAACG the figure was 0.817.
The figure for GUUCUGUUGGCGUAAUGGUAACGCGUGUCCCUCCUAAGGAGAAGACUGCGGGUUCGAGUCCCGUACGGAACG is 0.61.
As to GUUCUGUUGGCGUAAUGGUAAGGCGUCUGCCUCCUAAGGAGAAGACUGCGGGUUCGAGUCCCGUACGCAACG, the yeast fitness was no more than 0.5.
The figure for GUUCUGUUGGCGUAAUGGUAAUGCGUUUCCCUCCUAAGGAGGAGACUACGGGUUAGAGUACCGUACGGAUCG is no more than 0.5; for GUUCUGUUGGCGUAAUGGUAAUGCGUCUCCCUCCUAUGGAGAAGACUGCGGGUUCGAGUCCCGUACGUAACG it is no more than 0.5; for GUUCUGUUGGCGUAAUGGUAAGGCGUCACCGUCCUAAGGAGAAGACUGCGGGUUAGAGUCCCGUACGCAACG it is 0.542.
For GUUCUGUUGGCGUAAUGGUAACGAGUCUCCCUUCUAAGGAGAAGACCGCGGGUUCGAGUCCCAUACUGAACG, the yeast fitness was found to be 0.718.
The figure for GUUCUGUUGGCGUAAUGGUAAUGCGUCUCCGUGUUAAGGAGAAGACUGCGGGUUCGAGUCCCGUACGAAACG is no more than 0.5; for GUUCUGUUGGCGUAAUGGUAAGGGGUCUCAUUCCUAAGGAGAAGACUGCGGGUUCGAGUCCCGUACGGAACG it is no more than 0.5.
With GUUCUGUUGGCGUAAUGGUAACGUGUCUCCCUCCUAAGGAGCAGACUGCGGGUUCGUGUCCCGUACGGAACG the figure was 0.534; with GUUCUGUUGGCGUAAUGGUAACGUGUCUCCCUCCUAAGGAGAAGAGUGCGGGUUCGAGUCCCGUCCGGAACG, 0.537; with GUUCUGUUGGCGUAAUGGUAAUGCGUCUCCCUCCUAUGGAGAAGACUGCGGGUUCGAGUCCCGUACAGAACG, no more than 0.5.
Regarding GUUCUGUUGGCGUAAUGGUAACGGGUCUCCCUCCUAAGGAGCAGACUGCGGGGUCGAGUCCCGUACGGAACG, the yeast fitness is no more than 0.5.
The figure for GUUCUGUUGGCGUAAUGGUAACGAGUGUCCCUCCUAAGGAGAAGACUGCGGGUUCGAGUCACGUAGGGAACG is 0.624.
For the variant GUUCUGUUGGCGUAAUGGUAACGCGUGUCCCUCCUAAUGAGAAGACUGCGGGUUCGAGUCCCGUACGGAACG, the yeast fitness was no more than 0.5.
With GUUCUGUUGGCGUAAUGGUAACGCGUGUCCCACCUAAGGAGAAGACUGCGGGUUCGAGUCCCGUACGGAACG the figure was 0.561; with GUUCUGUUGGCGUAAUGGUAACGCGUGUCCCUGCUAAGGACAAGACUGCGGGUUCGAGUCACGUACGGAACG, no more than 0.5; with GUUCUGUUGGCGUAAUGGUAACGCGUGUCCCUCCUAAGGAGAAGACUGCGGGUUGGAGUCCCGUACGGUACG, no more than 0.5.
With GUUCUGUUGGCGUAAUGGUAACGUGUCUCCCCCCUAAGGAGAAGACUGCGGGUUCGAGUCCCGUACGGAACG, the yeast fitness worked out at 0.72.
The figure for GUUCUGUUGGCGUAAUGGUAAUGCGUCUCCCUUCUAGGGAGAAGACUGCGGGUUCGAGUCCCGUACGGAACG is no more than 0.5.
With GUUCUGUUGGCGUAAUGGUAAGGCGUCUCUCUGCUAAGGAGAAGACUGCGGGUUCGAGUCCCGUACGGGACG the figure was 0.552; with GUUCUGUUGGCGUAAUGGUAACGGGUCUCCCGCCUGAGGAGAAGACUGCGGGUUCGAGUACCGUUCGGAACG, 0.535.
The figure for GUUCUGUUGGCGUAAUGGUAACGCGUGUCCGUCCUAAGGAGAACGCUGCGGGUUCGAGUCCCGUACGGAACG is no more than 0.5; for GUUCUGUUGGCGUAAUGGUAAUGCGUCUCCCUCCUAAGGAGAAGACUGCGGGUUCGAGUCCUGUACGGAACG it is 0.66.
Turning to GUUCUGUUGGCGUAAUGGUAACGAGUCUCCCUCCUAAGGAGAAGACUGCGGGUUCGAGUCCCGUUCGGAACG, the yeast fitness is 0.733.
With GUUCUGUUGGCGUAAUGGUAACGCGUGGCCCUCCUAAGGAGAAGACUGCGGGUUCGAGUCCCGUACGGAACG the figure was no more than 0.5.
The figure for GUUCUGUUGGCGUAAUGGUAAUGCGUCUCCCUCCUAAGGAGAAGACUGCGGGUUCGAGUCCCGUACGGAACG is 0.792; for GUUCUGUUGGCGUAAUGGUAAGGCGUCUCCCUCCUAAGGAGAAGACUGCGGGUUCGAGUCCCGUACGGAACG it is 0.991.
GUUCUGUUGGCGUAAUGGUAACGUGUCUCCCUCCUAAGGAGCAGACUGCGGGUUCGUGUCCAGUACGGAACG: the yeast fitness is no more than 0.5.
The figure for GUUCUGUUGGCGUAAUGGUAACGGGUCUCCGUCCUAAGGAGAAGACUGCGGGUUCGAGUCGCGUACGGAACG is no more than 0.5.
With GUUCUGUUGGCGUAAUGGUAAGGCGUCUCCCUCCUAAGGAGAAGACUGCCGGUUCGAGUCCCGUACGGAACG the figure was no more than 0.5.
The figure for GUUCUGUUGGCGUAAUGGUAACGGGUCUCCCUCCUAUGGAGAAGACUGCGGGUUCAAGUCCCGUCCGGAACG is no more than 0.5.
GUUCUGUUGGCGUAAUGGUAACGCGUAUCCCUCCUAAGGACAAGACUGCGGGUUCGUGUCCCGUACGGAACG: the yeast fitness was no more than 0.5.
The figure for GUUCUGUUGGCGUAAUGGUAAAGCGUCUCCCUCCUAAGGAGAAGACUGCGGGUUCGAGUCCGGUACGGAACG is 0.546.
